As a reminder, the IC50 is the concentration needed to halve the response being measured.

From ChEMBL document CHEMBL1135672, “QSAR evaluation of the Ch'an Su and related bufadienolides against the colchicine-resistant primary liver carcinoma cell line PLC/PRF/5(1)” (J Med Chem, 2002) come the findings set out here.

≈ marks a conversion by molar mass, not a printed value.

Experiment [1] can be described thus: Inhibitory activity against the primary liver carcinoma (PLC) cell line PLC/PRF/5. The format is functional, Homo sapiens.
A short description of experiment [2]: Inhibitory activity against colchicine resistant parent primary liver carcinoma (PLC) cell line PLC/PRF/5. The experiment is classed as functional, Homo sapiens. In a few lines:
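PLC/PRF/5 cells were precultured 24 h at 37 °C in 5% CO₂ in 96-well plates, then given colchicine at 0.5 μg/mL. Test compounds were added in dilutions of 10⁻²–10⁻⁶ μg/mL and incubated 72 h at 37 °C in 5% CO₂. Survival was read by MTT. IC50 is the μg/mL giving 50% growth inhibition of the colchicine-resistant cells.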

With `C[C@]12CC[C@H](O)C[C@@]1(O)CC[C@@H]1[C@@H]2CC[C@]2(C)[C@@H](C3=CC(=O)OC3)CC[C@]12O` [PERIPLOGENIN], the IC50 in experiment [1] was found to be 0.061 µg/mL (≈ 0.156 µM); in experiment [2], 0.75 µg/mL (≈ 1.92 µM).
For `C[C@]12CC[C@H](O)C[C@H]1CC[C@@H]1[C@@H]2CC[C@]2(C)C3CC[C@]12OC=C3/C=C/CC(=O)O`, the IC50 was 10 µg/mL (≈ 25 µM) in experiment [1] and above 50 µg/mL in experiment [2].
With `CC(=O)O[C@H]1C[C@]2(O)[C@@H]3CC[C@@H]4C[C@@H](O)CC[C@]4(C)[C@H]3CC[C@]2(C)[C@H]1c1ccc(=O)oc1` [BUFOTALIN], the IC50 in experiment [1] was 0.00034 µg/mL (≈ 0.000765 µM); in experiment [2], 0.0026 µg/mL (≈ 0.00585 µM).
The matching figures for `CC(=O)O[C@H]1CC[C@]2(C)C3CC[C@]4(C)[C@@H](c5ccc(=O)oc5)[C@@H](O)[C@@H]5O[C@@]54C3CC[C@@H]2C1` (stereo partly drawn): 0.88 µg/mL (≈ 1.99 µM) and 1 µg/mL (≈ 2.26 µM).
Turning to `C=C(C)C(=O)O[C@H]1CC[C@@]2(C)[C@H](CC[C@@H]3[C@@H]2CC[C@]2(C)[C@@H](c4ccc(=O)oc4)CC[C@]32O)C1`, the 50% inhibitory concentration (IC50) in experiment [1] is 0.059 µg/mL (≈ 0.13 µM); in experiment [2] it was 0.097 µg/mL (≈ 0.213 µM).
For the compound `CC(=O)CC1CC2C(O1)[C@H]1O[C@]13[C@@H]1CC[C@@H]4C[C@@H](O)CC[C@]4(C)[C@H]1CC[C@]23C` (stereo partly drawn), the half-maximal inhibitory concentration (IC50) in experiment [1] was 9.5 µg/mL (≈ 24.5 µM); in experiment [2], above 50 µg/mL.
`CC(=O)O[C@H]1CC[C@@]2(C)[C@H](CC[C@@H]3[C@@H]2CC[C@]2(C)[C@@H](c4ccc(=O)oc4)[C@@H](O)[C@H]4O[C@]342)C1`: the figures for the half-maximal inhibitory concentration (IC50) in experiment [1] and in experiment [2] were 0.098 µg/mL (≈ 0.221 µM) and 3.4 µg/mL (≈ 7.68 µM), respectively.
On to `C[C@]12CC[C@H]3[C@@H](CC[C@]4(O)C[C@@H](O)CC[C@]34C=O)[C@@]1(O)CC[C@@H]2c1ccc(=O)oc1`, for which the IC50 in experiment [1] was determined as 0.00016 µg/mL (≈ 0.000384 µM); in experiment [2], 0.00053 µg/mL (≈ 0.00127 µM).
The matching figures for `C[C@]12C=CC(=O)C=C1CCC1C2CC[C@]2(C)[C@@H](c3ccc(=O)oc3)C[C@H]3O[C@]132` (stereo partly drawn): 6.7 µg/mL (≈ 17.7 µM) and 10 µg/mL (≈ 26.4 µM).
As for `C[C@]12CCC(=O)C=C1CCC1C2CC[C@]2(C)[C@@H](c3ccc(=O)oc3)CC[C@]12O` (stereo partly drawn), the IC50 was determined as 0.00019 µg/mL (≈ 0.000497 µM) in experiment [1] and 0.82 µg/mL (≈ 2.14 µM) in experiment [2].
Take `C[C@]12C=CC(=O)C[C@H]1CCC1C2CC[C@]2(C)[C@@H](c3ccc(=O)oc3)C[C@H]3O[C@]132` (stereo partly drawn): the results for the IC50 in experiment [1] and in experiment [2] were 2.6 µg/mL (≈ 6.83 µM) and 7.8 µg/mL (≈ 20.5 µM), respectively.
`C[C@]12CC[C@H]3[C@@H](CC[C@@H]4C[C@@H](O)CC[C@@]43C=O)[C@]13O[C@@H]3C[C@@H]2c1ccc(=O)oc1`: the results for the IC50 in experiment [1] and in experiment [2] were 0.0089 µg/mL (≈ 0.0223 µM) and 0.075 µg/mL (≈ 0.188 µM), respectively.
For the compound `C[C@]12CC[C@H](OC(=O)CCCCCCC(=O)O)C[C@H]1CC[C@@H]1[C@@H]2CC[C@]2(C)[C@@H](C3=CC(=O)OC3)CC[C@]12O`, the 50% inhibitory concentration (IC50) in experiment [1] turned out to be 5.2 µg/mL (≈ 9.8 µM); in experiment [2] it was 8.6 µg/mL (≈ 16.2 µM).
With `C[C@]12CC[C@H](OC(=O)CCC(=O)O)C[C@H]1CC[C@@H]1[C@@H]2CC[C@]2(C)[C@@H](c3ccc(=O)oc3)CC[C@]12O`, the values for the IC50 in experiment [1] and in experiment [2] were 0.066 µg/mL (≈ 0.136 µM) and 0.51 µg/mL (≈ 1.05 µM), respectively.
Regarding `C[C@]12CCC(=O)C[C@H]1CC[C@@H]1[C@@H]2CC[C@]2(C)[C@@H](c3ccc(=O)oc3)CC[C@]12O`, the results for the half-inhibitory concentration (IC50) in experiment [1] and in experiment [2] were 0.0093 µg/mL (≈ 0.0242 µM) and 0.61 µg/mL (≈ 1.59 µM), respectively.
Consider `C[C@]12CC[C@H](O)C[C@H]1CC[C@@H]1[C@@H]2CC[C@]2(C)[C@@H](c3ccc(=O)oc3)[C@@H](O)C[C@]12O` [DESACETYLBUFOTALIN], for which the IC50 in experiment [1] was found to be 0.00078 µg/mL (≈ 0.00194 µM); in experiment [2], 0.008 µg/mL (≈ 0.0199 µM).
The matching figures for `C[C@]12CC[C@@H](O)C[C@H]1CC[C@@H]1[C@@H]2CC[C@]2(C)[C@@H](c3ccc(=O)oc3)C[C@@H]3O[C@]312`: 4.7 µg/mL (≈ 12.2 µM) and 6.4 µg/mL (≈ 16.6 µM).
As for `CC(C)(C)OC(=O)NNC(=O)CCC(=O)O[C@H]1CC[C@@]2(C)[C@H](CC[C@@H]3[C@@H]2CC[C@]2(C)[C@@H](c4ccc(=O)oc4)CC[C@]32O)C1`, the IC50 in experiment [1] was 0.00062 µg/mL (≈ 0.00103 µM); in experiment [2] it was 0.0056 µg/mL (≈ 0.00932 µM).
The matching figures for `C[C@]12CC[C@H](O)C[C@H]1CC[C@@H]1[C@@H]2CC[C@]2(C)C(/C(=C/CO)CO)C[C@H]3O[C@]132` (stereo partly drawn): above 50 µg/mL and above 50 µg/mL.
On to `C[C@]12CC[C@H]3[C@@H](CC[C@@H]4C[C@@H](O)CC[C@@]43CO)[C@]13O[C@@H]3C[C@@H]2c1ccc(=O)oc1`, for which the results for the 50% inhibitory concentration (IC50) in experiment [1] and in experiment [2] were 0.61 µg/mL (≈ 1.52 µM) and 8.2 µg/mL (≈ 20.5 µM), respectively.
For the compound `CC(=O)O[C@H]1CC[C@]2(C)C3CC[C@]4(C)[C@@H](c5ccc(=O)oc5)[C@@H](OC(C)=O)C[C@@]4(O)C3CC[C@@H]2C1` (stereo partly drawn), the IC50 in experiment [1] was found to be 7.5 µg/mL (≈ 15.4 µM); in experiment [2] it was 21 µg/mL (≈ 43.2 µM).
The matching figures for `C[C@]12CC[C@H](O)C[C@H]1CC[C@@H]1[C@@H]2CC[C@]2(C)[C@@H](c3ccc(=O)oc3)C[C@H]3O[C@]132` [BUFOGENIN]: 0.077 µg/mL (≈ 0.2 µM) and 0.076 µg/mL (≈ 0.198 µM).
`CC(=O)O[C@H]1CC[C@]2(C)C3CC[C@]4(C)[C@@H](c5ccc(=O)oc5)C[C@@H]5O[C@@]54C3CC[C@@H]2C1` (stereo partly drawn): the IC50 in experiment [1] worked out at 5.9 µg/mL (≈ 13.8 µM); in experiment [2] it was 7.3 µg/mL (≈ 17.1 µM).
For the compound `C[C@]12CC[C@H](O)C[C@@]1(O)CC[C@@H]1[C@@H]2CC[C@]2(C)[C@@H](c3ccc(=O)oc3)[C@@H](O)[C@H]3O[C@]132` [DESACETYLCINOBUFOTALIN], the IC50 in experiment [1] was 0.67 µg/mL (≈ 1.61 µM); in experiment [2] it was 0.64 µg/mL (≈ 1.54 µM).
Turning to `COC(=O)CCCCCCC(=O)O[C@H]1CC[C@@]2(C)[C@H](CC[C@@H]3[C@@H]2CC[C@]2(C)[C@@H](C4=CC(=O)OC4)CC[C@]32O)C1`, the values for the IC50 in experiment [1] and in experiment [2] were 0.53 µg/mL (≈ 0.973 µM) and 0.98 µg/mL (≈ 1.8 µM), respectively.
The matching figures for `CC(=O)O[C@H]1CC[C@@]2(C)[C@H](CC[C@@H]3[C@@H]2CC[C@]2(C)[C@@H](c4ccc(=O)oc4)C[C@H]4O[C@]342)C1`: 0.32 µg/mL (≈ 0.75 µM) and 0.95 µg/mL (≈ 2.23 µM).
Consider `CC(=O)O[C@H]1CC[C@]2(C)C3CC[C@@]4(C)C(=C[C@H](OC(C)=O)[C@@H]4c4ccc(=O)oc4)C3CC[C@@H]2C1` (stereo partly drawn), for which the IC50 in experiment [1] stood at 5 µg/mL (≈ 10.7 µM); in experiment [2], 7.3 µg/mL (≈ 15.6 µM).
`CC(=O)O[C@H]1CC[C@@]2(C)[C@H](CC[C@@H]3[C@@H]2CC[C@]2(C)[C@@H](c4ccc(=O)oc4)[C@H](O)[C@H]4O[C@]342)C1`: the half-maximal inhibitory concentration (IC50) in experiment [1] was found to be 6.7 µg/mL (≈ 15.1 µM); in experiment [2] it was 7.5 µg/mL (≈ 16.9 µM).
On to `CC(=O)O[C@H]1CC[C@@]2(C)[C@H](CC[C@@H]3[C@@H]2CC[C@]2(C)[C@@H](c4ccc(=O)oc4)C(=O)[C@H]4O[C@@]432)C1`, for which the results for the 50% inhibitory concentration (IC50) in experiment [1] and in experiment [2] were 2.4 µg/mL (≈ 5.45 µM) and 7.6 µg/mL (≈ 17.3 µM), respectively.
The matching figures for `C[C@]12CC[C@H](O)C[C@H]1CC[C@@H]1[C@@H]2CC[C@]2(C)[C@@H](C3=CC(=O)OC3)CC[C@]12O` [DIGITOXIGENIN]: 0.00087 µg/mL (≈ 0.00232 µM) and 0.0092 µg/mL (≈ 0.0246 µM).
`CC(=O)O[C@H]1CC[C@@]2(C)[C@H](CC[C@@H]3[C@@H]2[C@H](O)C(=O)[C@]2(C)[C@@H](c4ccc(=O)oc4)CC[C@]32O)C1`: the figures for the concentration for half-maximal inhibition (IC50) in experiment [1] and in experiment [2] were 0.87 µg/mL (≈ 1.9 µM) and 6.8 µg/mL (≈ 14.8 µM), respectively.
As for `C[C@]12CCC(=O)C[C@H]1CC[C@@H]1[C@@H]2CC[C@]2(C)[C@@H](c3ccc(=O)oc3)C[C@H]3O[C@]132`, the concentration for half-maximal inhibition (IC50) in experiment [1] was 5.8 µg/mL (≈ 15.2 µM); in experiment [2] it was 9.7 µg/mL (≈ 25.4 µM).
Regarding `C[C@]12CC[C@H](O)C[C@@]1(O)CC[C@@H]1[C@@H]2CC[C@]2(C)[C@@H](c3ccc(=O)oc3)CC[C@]12O` [TELOCINOBUFAGIN], the IC50 in experiment [1] was determined as 0.000345 µg/mL (≈ 0.000857 µM); in experiment [2], 0.0026 µg/mL (≈ 0.00646 µM).
Turning to `C[C@]12CC[C@H](O)C[C@H]1CC[C@@H]1[C@@H]2CC[C@]2(C)[C@@H](c3ccc(=O)oc3)C[C@H](O)[C@]12Cl`, the half-maximal inhibitory concentration (IC50) in experiment [1] amounted to 0.07 µg/mL (≈ 0.166 µM); in experiment [2], 0.82 µg/mL (≈ 1.95 µM).
The matching figures for `CC(=O)CC1OC2C(C1C=O)[C@@]1(C)CC[C@H]3[C@@H](CC[C@@H]4C[C@@H](O)CC[C@@]43C)[C@]13O[C@H]23` (stereo partly drawn): 26 µg/mL (≈ 62.4 µM) and above 50 µg/mL.
Consider `COC(=O)C/C=C/C1=CO[C@]23CCC1[C@@]2(C)C[C@@H](OC(C)=O)[C@H]1[C@H]3CC[C@@H]2C[C@@H](OC(C)=O)CC[C@@]21C`, for which the figures for the IC50 in experiment [1] and in experiment [2] were 9.7 µg/mL (≈ 18.8 µM) and 20 µg/mL (≈ 38.9 µM), respectively.
Regarding `C[C@]12CCC(=O)C[C@H]1CC[C@@H]1[C@@H]2CC[C@]2(C)[C@@H](c3ccc(=O)oc3)C(=O)[C@H]3O[C@@]312`, the values for the half-maximal inhibitory concentration (IC50) in experiment [1] and in experiment [2] were 0.85 µg/mL (≈ 2.14 µM) and 5.6 µg/mL (≈ 14.1 µM), respectively.
Regarding `CC(=O)O[C@H]1CC[C@@]2(C)[C@H](CC[C@@H]3[C@@H]2CC[C@]2(C)[C@@H](C4=CC(=O)OC4)CC[C@]32O)C1`, the IC50 is 0.55 µg/mL (≈ 1.32 µM) in experiment [1] and 0.5 µg/mL (≈ 1.2 µM) in experiment [2].
On to `COC(=O)C/C=C/C1=CO[C@]23CCC1[C@@]2(C)CC[C@H]1[C@H]3CC[C@@H]2C[C@@H](O)CC[C@@]21C`, for which the half-inhibitory concentration (IC50) in experiment [1] was determined as 9.1 µg/mL (≈ 21.9 µM); in experiment [2], 45 µg/mL (≈ 109 µM).
